Rows were chosen to be rich in hits. Some 5.1% of all compounds tested hit in one or more screens of this group.
STAT3 inh-1 – reduces IL-6 driven STAT3 reporter signal | 190,000 tested, 0.89% active | AID 862 | inhibition, % at 5.5 µM | U3A cells, IL-6 STAT3-luciferase reporter, luminescence; host cell line lacks STAT1;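 active means inhibition above the mean inhibition across all screened compounds plus 3 SD, cut at about 44% in these data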;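 further: 0% = DMSO only wells and 100% = 100 µM nifuroxazide control wells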
STAT3 activator – STAT3 signaling activation. U3A cells, IL-6 STAT3-luciferase reporter, luminescence; 100% = signal with IL-6 EC80 alone. activation (% of control), % at 5.6 µM. 190,000 tested, 0.91% active. AID 871;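 active means activation above the screen-wide mean of compound activation plus 3 SD, cut at about 130% in these data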;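 further: 0% = background luminescence of wells with medium and substrate only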
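Test system: Human STAT1-deficient U3A cells with stable STAT3-luciferase reporter | Also added: Interleukin-6, 33 ng/mL | Timing: Compound pre-incubation 1 h before IL-6, then 6 h stimulation at 37 °C | Technique: Luciferase reporter luminescence | Read-out: Percent of IL-6-only median luminescence | Benchmarks: IL-6-only wells as 100% reference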
STAT1 blocker – inhibitors of IFN-gamma induced STAT1 signaling; NIH 3T3 STAT1-luciferase reporter, luminescence; inhibition, % at 5.5 µM; 200,000 tested, 0.35% active; AID 920;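 active means inhibition above a set limit, the mean inhibition across all tested compounds plus 3 SD, cut at about 34% in these data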;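 further: 0% = IFN-gamma with DMSO and 100% = IFN-gamma with 300 µM nifuroxazide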
NF-kB neuron act – compounds increasing NF-kB expression in human neuronal cells. NF-kB reporter expression; hits give high values. fold change at 12.5 µM. 190,000 tested, 1.6% active; in the data active means fold change above about 3.3
STAT1 act – STAT1 signaling activation; 200,000 tested, 2.6% active; NIH 3T3 STAT1-luciferase reporter, IFN-gamma, luminescence; 100% = IFN-gamma alone, no compound; AID 932; activation (% of control), % at 5.5 µM;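 active means activation above the screen-wide mean activation plus 3 SD, cut at about 130% in these data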;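 further: raw ratio to IFN-gamma control signal so 100% means no change and 0% no light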
APP 5'UTR act – activates APP 5'UTR luciferase reporter; activation, % at 2 µM; SH-SY5Y APP 5'UTR luciferase reporter, luminescence; zero percent = DMSO vehicle wells; AID 1276; 190,000 tested, 1% active;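 active means activation above a set limit, based on mean plus 3 SD of controls, cut at about 140% in these data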
STAT3 inh-2 – STAT3 inhibition, confirmation assay; shares compounds with STAT3 inh-1; U3A cells, IL-6 STAT3 luciferase reporter, luminescence; cell line lacks STAT1; inhibition, % at 5.7 µM; 1,200 tested, 45% active;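 active means inhibition above the hit cutoff computed for the primary STAT3 screen, cut at about 44% in these data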;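 further: 0% = IL-6 plus DMSO and 100% = IL-6 plus nifuroxazide control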
NFkB inh STAT3ct – NF-kappaB inhibition in STAT3 inhibitor counter-screen; shares compounds with STAT3 inh-1; HEK293T NF-kB luciferase reporter, TNF-alpha induced; inhibition, % at 5.7 µM; 1,200 tested, 36% active; AID 1308;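 active means inhibition above the mean of solvent-only control wells plus 3 SD, cutoff set per campaign, cut at about 13% in these data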;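 further: 0% = TNF-alpha with DMSO and 100% = TNF-alpha with MG high control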
STAT1 inh STAT3c – STAT1 inhibition in STAT3 inhibitor counter-screen. shares compounds with STAT3 inh-1. AID 1317. inhibition, % at 5.7 µM. 1,200 tested, 27% active. NIH 3T3 STAT1-luciferase reporter, IFN-gamma induced, luminescence;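 active means inhibition above the mean plus 3 SD of solvent-only control wells, limit set per screening run, cut at about 16% in these data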;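 further: 0% = DMSO with IFN-gamma and 100% = nifuroxazide control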
Numbers without * were called inactive; . = no result shown.

SMILES	STAT3 inh-1	STAT3 activator	STAT1 blocker	NF-kB neuron act	STAT1 act	APP 5'UTR act	STAT3 inh-2	NFkB inh STAT3ct	STAT1 inh STAT3c
O=C(Nc1nc2ccc(S(=O)(=O)N3CCCC3)cc2s1)c1cccs1	-5	107	-14	1.4	113	18	.	.	.
CCOc1ccc(N/C=C/C(=O)c2ccc(OC)cc2)c([N+](=O)[O-])c1	34	75	-27	1.4	125	35	.	.	.
CCOC(=O)N1N=C(c2ccc(OC)cc2)CC1(O)C(F)(F)F (stereo unspecified)	13	90	-19	3.3	116	171*	.	.	.
CCOC(=O)c1oc2ccc(S(=O)(=O)Nc3ccc4c(c3)n(C)c(=O)n4C)cc2c1C	60*	53	16	0.49	85	11	57*	10	14
c1ccc(-c2nnc(NC3=NCCC3)o2)cc1	44*	67	-22	0.97	116	122	4	-27	-60
Nc1nc2ccccc2n1C(=O)c1ccc(F)cc1	68*	45	19	3.2	81	188*	39	-3	-66
NS(=O)(=O)c1cccc(NC(=O)c2cc3ccccc3o2)c1	19	87	-17	1.3	114	17	.	.	.
Cc1cc(C(=O)OCC(=O)Nc2cccc(S(=O)(=O)N(C)C)c2)c2ccccc2n1	47*	64	21	1.2	79	-8	25	1	9
COC(=O)COc1ccc(C)cc1-n1nc2ccccc2n1	-5	107	5	1.1	93	-1	.	.	.
c1ccc2c(c1)[nH]c1c(N3CCCC3)ncnc12	46*	63	17	0.76	84	24	39	18*	23*
O=C(/C=C/c1ccc(F)cc1)NCCC1=CCCCC1	-1	106	-19	2.3	117	24	.	.	.
CC(=O)NC(=S)Nc1ccc(-c2nc3ccc(C)cc3s2)cc1	1	106	-27	3.7*	125	110	.	.	.
CCOc1ccc(NC(=O)N2CCN(c3nc4ccccc4s3)CC2)cc1	55*	57	25	1.1	77	3	39	3	17*
Cn1cc(C(=O)NCc2ccc(F)cc2)cn1	8	98	4	1.2	98	-6	.	.	.
C/C(=N\NC(=O)c1ccncc1)c1cccs1	12	97	-25	1.3	120	-5	.	.	.
O=C(Nc1nc(-c2ccc(S(=O)(=O)N3CCOCC3)cc2)cs1)c1ccccc1	50*	59	25	0.44	77	5	44*	18*	24*
S=C(c1ccc(-c2cc(Cl)ccc2Cl)o1)N1CCOCC1	0	104	-10	1.1	107	20	.	.	.
O=C(Nc1nc(-c2cccs2)cs1)c1cc2ccccc2oc1=O	19	88	-7	1.4	106	2	.	.	.
Cc1cc(-c2nnc(CCC(=O)N(C)Cc3cccc4ccccc34)o2)no1	4	100	-6	1.4	104	12	.	.	.
O=C1c2ccccc2C(=O)C1c1ccnc2ccccc12	58*	53	43*	.	61	146*	.	.	.
N#C/C(=C\c1ccccc1C(F)(F)F)C(=O)Nc1ccccc1	-5	100	-3	1.2	103	12	.	.	.
Cc1cccc(-n2ncc3c(N4CCOCC4)ncnc32)c1	78*	33	10	1.6	91	67	62*	28*	-20
C/C=C/c1ccc(OCC(=O)OCc2csc(Nc3ccc(C)cc3)n2)c(OC)c1	16	86	-12	1.8	110	10	.	.	.
O=C(c1cccn2c(=O)c3ccccc3nc12)N1CCN(c2ccccn2)CC1	51*	59	-5	1	105	15	3	-6	0
Cc1cc2ncc(-c3ncc(C(F)(F)F)cc3Cl)cn2n1	64*	51	28	0.91	75	138*	42	5	-39
SMILES	STAT3 inh-1	STAT3 activator	STAT1 blocker	NF-kB neuron act	STAT1 act	APP 5'UTR act	STAT3 inh-2	NFkB inh STAT3ct	STAT1 inh STAT3c
CCN(CC)CC(=O)Nc1ccc([N+](=O)[O-])cc1	6	97	5	0.96	95	14	.	.	.
O=C(CCCc1ccccc1)Nc1cccnc1Cl	11	99	-10	1.2	108	19	.	.	.
CC1=CC(=C(C#N)c2nc3ccccc3s2)C=C(C)N1CC1CCCO1 (stereo unspecified)	0	106	-31	0.99	128	7	.	.	.
COc1ccccc1-n1nc(C(=O)O)c2ccccc2c1=O	6	99	-2	1.4	100	14	.	.	.
CCOc1ccc(OCc2ccc(C(=O)OCc3ccccn3)o2)cc1	46*	65	9	4.4*	93	108	15	-20	-19
NC(=O)c1ccc(N2CCN(S(=O)(=O)c3ccccc3)CC2)c([N+](=O)[O-])c1	72*	41	24	0.92	78	-12	71*	23*	28*
O=C(Nc1ccc(Oc2cccnc2)cc1)c1ccc([N+](=O)[O-])cc1	69*	45	12	1.1	89	6	65*	23*	1
COCCNC(=S)NCCc1ccc(Cl)cc1Cl	14	88	-2	0.95	102	-4	.	.	.
O=C(N/N=C/c1ccc2cccnc2c1)c1ccco1	55*	58	0	3.5*	99	166*	20	-18	-63
CN(C)CC1CCCCC1C1(O)c2ccccc2CSc2sccc21 (stereo unspecified)	9	95	7	0.67	90	-8	.	.	.
COc1ccc(C(=O)c2ccccc2)c2c(O)ccc(C(=O)c3ccccc3)c12	65*	46	9	1	90	-9	62*	16*	-1
C=CCNC(=O)c1ccc2c(=O)n(CCCN3CCCC3=O)c(=S)[nH]c2c1	1	110	-4	1.1	103	-10	.	.	.
Cn1c(-c2ccc3c(c2)OCO3)cnc1NCc1ccccc1	5	103	-13	1.1	111	7	.	.	.
Cc1cc(OCC(=O)Nc2ccncc2)ccc1Br	57*	56	1	0.97	99	2	52*	-4	0
Cc1cc(N2CCN(c3nc4ccccc4s3)CC2)n2ncnc2n1	83*	35	28	0.5	75	-12	73*	25*	30*
Cc1ccc(-c2csc(NC(=O)c3cc([N+](=O)[O-])ccc3N3CCOCC3)n2)cc1	0	106	-7	1.2	106	8	.	.	.

Screening results: PubChem BioAssay, several laboratories
